Measurements published in ChEMBL document CHEMBL1955790, “One pot synthesis and anticancer activity of dimeric phloroglucinols” (Bioorg Med Chem Lett, 2012).

How the values were obtained:
HCT-116 [1] = test: Growth inhibition of human HCT116 cells at 500 nM after 48 hrs by WST-8 assay; format: functional; conditions: HCT-116, 48 h, read-out: GI
In short: (§1)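 ATCC cells kept in DMEM with 10% FBS and antibiotics at 37 °C, 5% CO2. Seeded 5×10^3/well, incubated overnight, then treated with compound for 48 h against a DMSO vehicle control (≤0.1%). CCK-8 (WST-8) reduction by live-cell dehydrogenases read at 450 nm (corrected 650 nm) after 4 h at 37 °C. Viable cells expressed as % of the DMSO control.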

ACHN [2] = test: Growth inhibition of human ACHN cells at 500 nM after 48 hrs by WST-8 assay; format: functional; conditions: read-out: GI; in short: as §1
Calu-1 [3] = test: Cytotoxicity against human Calu1 cells after 48 hrs by WST-8 assay; format: functional, cell-based; conditions: Calu-1, 48 h
In short: (§2)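 ATCC cells kept in DMEM with 10% FBS, penicillin/streptomycin at 37 °C, 5% CO2. Seeded 5×10^3/well and left overnight, then exposed to a range of concentrations with DMSO vehicle (≤0.1%) as control. After 48 h, CCK-8 (WST-8) was added for 4 h at 37 °C and A450 read, corrected to 650 nm. Viability is % of DMSO control. IC50 was taken from log cytotoxicity curves.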

MCF-10A = test: Cytotoxicity against human MCF10A cells after 48 hrs by WST-8 assay; format: cell-based; in short: as §2
HCT-116 [4] = test: Cytotoxicity against human HCT116 cells after 48 hrs by WST-8 assay; format: functional, cell-based; conditions: HCT-116, 48 h; in short: as §2
Calu-1 [5] = test: Growth inhibition of human Calu1 cells at 500 nM after 48 hrs by WST-8 assay; format: functional; conditions: Calu-1, 48 h, read-out: GI; in short: as §1
ACHN [6] = test: Cytotoxicity against human ACHN cells after 48 hrs by WST-8 assay; format: functional, cell-based; in short: as §2
NCI-H460 [7] = test: Cytotoxicity against human NCI-H460 cells after 48 hrs by WST-8 assay; format: functional, cell-based; conditions: NCI-H460, 48 h; in short: as §2
PANC-1 [8] = test: Growth inhibition of human PANC1 cells at 500 nM after 48 hrs by WST-8 assay; format: functional; conditions: PANC-1, 48 h, read-out: GI; in short: as §1
NCI-H460 [9] = test: Growth inhibition of human NCI-H460 cells at 500 nM after 48 hrs by WST-8 assay; format: functional; conditions: NCI-H460, 48 h, read-out: GI; in short: as §1
PANC-1 [10] = test: Cytotoxicity against human PANC1 cells after 48 hrs by WST-8 assay; format: functional, cell-based; conditions: PANC-1, 48 h; in short: as §2
NCI-H460 [11] = test: Growth inhibition of human NCI-H460 cells at 10 uM after 48 hrs by WST-8 assay; format: functional; conditions: NCI-H460, 48 h, read-out: GI; in short: as §1
PANC-1 [12] = test: Growth inhibition of human PANC1 cells at 10 uM after 48 hrs by WST-8 assay; format: functional; conditions: PANC-1, 48 h, read-out: GI; in short: as §1
Calu-1 [13] = test: Growth inhibition of human Calu1 cells at 10 uM after 48 hrs by WST-8 assay; format: functional; conditions: Calu-1, 48 h, read-out: GI; in short: as §1
HCT-116 [14] = test: Growth inhibition of human HCT116 cells at 10 uM after 48 hrs by WST-8 assay; format: functional; conditions: HCT-116, 48 h, read-out: GI; in short: as §1
ACHN [15] = test: Growth inhibition of human ACHN cells at 10 uM after 48 hrs by WST-8 assay; format: functional; conditions: read-out: GI; in short: as §1

Structure (SMILES) | inhibition of growth at 0.5 µM (HCT-116 [1]) [%] | inhibition of growth at 0.5 µM (ACHN [2]) [%] | IC50 (Calu-1 [3]) [µM] | IC50 (MCF-10A) [µM] | IC50 (HCT-116 [4]) [µM] | inhibition of growth at 0.5 µM (Calu-1 [5]) [%] | IC50 (ACHN [6]) [µM] | IC50 (NCI-H460 [7]) [µM] | inhibition of growth at 0.5 µM (PANC-1 [8]) [%] | inhibition of growth at 0.5 µM (NCI-H460 [9]) [%] | IC50 (PANC-1 [10]) [µM] | inhibition of growth at 10 µM (NCI-H460 [11]) [%] | inhibition of growth at 10 µM (PANC-1 [12]) [%] | inhibition of growth at 10 µM (Calu-1 [13]) [%] | inhibition of growth at 10 µM (HCT-116 [14]) [%] | inhibition of growth at 10 µM (ACHN [15]) [%]
Nc1ccn([C@@H]2O[C@H](CO)[C@@H](O)C2(F)F)c(=O)n1 [GEMCITABINE] | 86 | 77 | 0.52 | > 10 | 0.32 | 74 | 0.48 | 0.23 | 83 | 81 | 0.11 |  |  |  |  | 
CC(C)CC(=O)c1c(O)c(C=O)c(O)c(C(c2ccc3c(c2)Cc2ccccc2-3)c2c(O)c(C=O)c(O)c(C(=O)CC(C)C)c2O)c1O |  |  | 8.8 | 26.2 | 9.4 |  | 9.9 | 9.2 |  |  | 9.6 | 54 | 57 | 58 | 52 | 50
CC(C)CC(=O)c1c(O)c(C=O)c(O)c(C(c2ccc3c(c2)OCO3)c2c(O)c(C=O)c(O)c(C(=O)CC(C)C)c2O)c1O |  |  | 9.2 | 25.9 | 9.5 |  | 8.9 | 8.6 |  |  | 8.8 | 51 | 55 | 54 | 50 | 53
CC(C)CC(=O)c1c(O)c(C=O)c(O)c(C(c2cccnc2)c2c(O)c(C=O)c(O)c(C(=O)CC(C)C)c2O)c1O |  |  | 6.3 | > 30 | 5.5 |  | 5.7 | 5.8 |  |  | 6.1 | 68 | 67 | 66 | 69 | 71
CC(C)CC(=O)c1c(O)c(C(=O)CC(C)C)c(O)c(C(c2ccc3c(c2)OCO3)c2c(O)c(C(=O)CC(C)C)c(O)c(C(=O)CC(C)C)c2O)c1O |  |  | 6.5 | > 30 | 7.1 |  | 6.7 | 6.6 |  |  | 7.2 | 63 | 69 | 62 | 60 | 67
CC(C)CC(=O)c1c(O)c(C(=O)CC(C)C)c(O)c(C(c2ccc(C(F)(F)F)cc2C(F)(F)F)c2c(O)c(C(=O)CC(C)C)c(O)c(C(=O)CC(C)C)c2O)c1O |  |  | 8.5 | 27.6 | 9.2 |  | 8.8 | 8.6 |  |  | 8.3 | 64 | 60 | 65 | 61 | 57
